ARFGAP1 inh: inhibitors of rat ARFGAP1 GAP activity, primary screen, biochemical, fluorescence polarization, GDP tracer; ADP-ribosylation factor GTPase-activating protein 1 (Rattus norvegicus), Q62848; Arfgap1-stimulated ARF1 GTP hydrolysis, GDP FP detection; inhibition, % at 16.5 µM; 360,000 compounds, 0.26% hits; AID 651572, 2012;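 active means inhibition above a per-plate limit, mean inhibition of low control wells plus 3 SD, cut at about 25% in these data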;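 further: 0% = DMSO wells with enzyme and 100% = wells lacking Arfgap1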
Target sequence (Q62848 1-136 limits assumed): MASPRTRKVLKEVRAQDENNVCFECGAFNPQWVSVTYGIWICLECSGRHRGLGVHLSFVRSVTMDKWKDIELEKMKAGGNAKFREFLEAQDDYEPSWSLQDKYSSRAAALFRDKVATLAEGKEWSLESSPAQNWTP
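Material – truncated rat Arfgap1 GAP domain · Buffer or medium – HEPES-based buffer, pH 7.5 · Reagent – human ARF1(Δ1-17)-GTP substrate · Dosing – 16.5 µM single point, 1.26% DMSO · Schedule – GTP hydrolysis reaction 2 h at 25 °C · Technique – GDP detection by fluorescence polarization · Benchmarks – No-Arfgap1 wells (100%) versus DMSO full-reaction wells (0%) · Repeats – single replicate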
ASAP1 inh: inhibitors of human ASAP1 ArfGAP activity, primary screen, biochemical, fluorescence polarization. Arf-GAP with SH3 domain, ANK repeat and PH domain-containing protein 1 (Homo sapiens), …. ASAP1-stimulated ARF1 GTP hydrolysis, GDP FP detection. inhibition, % at 16.5 µM. 360,000 compounds, 0.19% hits; in the data active means inhibition above about 25%;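 further: 0% = vehicle with enzyme and substrate and 100% = no enzyme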
Target sequence (Q9ULH1 325-724 limits assumed): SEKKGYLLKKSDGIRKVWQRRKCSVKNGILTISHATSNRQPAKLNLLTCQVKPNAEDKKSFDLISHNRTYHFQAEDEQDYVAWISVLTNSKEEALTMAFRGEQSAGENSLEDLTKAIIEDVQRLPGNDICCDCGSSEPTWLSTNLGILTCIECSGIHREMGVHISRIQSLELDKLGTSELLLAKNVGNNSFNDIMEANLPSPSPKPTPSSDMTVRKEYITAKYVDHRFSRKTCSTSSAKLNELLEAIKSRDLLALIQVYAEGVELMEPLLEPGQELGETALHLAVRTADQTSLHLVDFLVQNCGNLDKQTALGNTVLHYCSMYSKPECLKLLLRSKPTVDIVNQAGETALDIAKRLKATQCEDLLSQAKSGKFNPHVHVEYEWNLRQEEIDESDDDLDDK
Rin1-Abl PPI inh: inhibitors of Rin1-Abl protein binding, primary screen, biochemical, TR-FRET; AID 588664, 2011; inhibition, % at 7.35 µM; 360,000 compounds, 0.4% hits; Tyrosine-protein kinase ABL1 (Homo sapiens) + Ras and Rab interactor 1 (Homo sapiens), …; in the data active means inhibition above about 5%, passing the limit was not always enough
GalR3 antagonist: GalR3 antagonists in HEK293 cells, primary screen, cell-based, fluorescence readout | Galanin receptor type 3 (Homo sapiens), O60755 | HEK293 GalR3-CNG cAMP membrane potential fluorescence; galR3 body fused to GalR1 C-terminus | inhibition, % at 3 µM | 360,000 compounds, 0.44% hits | AID 651719, 2012;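 active means inhibition above the screen-wide average plus 3 SD, cut at about 13% in these data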;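 further: forskolin and galanin both at EC90 stimulate the cells; cAMP rise reported by CNG channel membrane potential dye signal; 0% = forskolin plus galanin with DMSO and 100% = forskolin alone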
GalR3 conf: GalR3 antagonist hit confirmation, cell-based, fluorescence, triplicate | inhibition, % at 3 µM | shares compounds with GalR3 antagonist | HEK293 GalR3 CNG cAMP biosensor, membrane potential fluorescence; galR3 fused to GalR1 carboxy tail; challenged with forskolin and galanin at EC90 | 1,600 compounds, 59% hits | AID 652245, 2013;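 active means inhibition above the primary screen's cutoff, the mean inhibition of all screened compounds plus 3 SD, cut at about 13% in these data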;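 further: 0% = forskolin plus galanin and 100% = forskolin alone with DMSO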
CNG parental: nonspecific cAMP agonists in parental HEK-CNG cells, counter-screen for GalR3 antagonist project, cell-based, fluorescence, high throughput. activation, % at 3 µM. HEK293-CNG parental cells, cAMP membrane potential fluorescence; normalised: DMSO wells 0%, forskolin wells 100%. 1,600 compounds, 10% hits. shares compounds with GalR3 antagonist; in the data active means activation above about 1.3%
Numbers without * were called inactive; x = no result given. Shown are actives, neighbours in structure and some others; about 1.2% of the full set was active somewhere.

SMILES	ARFGAP1 inh	ASAP1 inh	Rin1-Abl PPI inh	GalR3 antagonist	GalR3 conf	CNG parental
COc1ccc(/C=C(/NC(=O)c2ccccc2)C(=O)NCc2ccncc2)cc1	7.3	11.3	-0.7	-6.4	x	x
Nc1nnnn1/N=C\c1ccc(Cl)c([N+](=O)[O-])c1	-3.3	-3.5	2.9	18.0*	13.8*	0.1
COc1cccc(CNC(=O)[C@H]2CCCN2C(=O)[C@H]2CCCN2C(=O)c2ccccc2)c1	0.5	1.2	x	-6.3	x	x
O=C(NC1CCCC1)C(c1ccncc1)N(C(=O)c1csnn1)c1ccccc1 (stereo not given)	-8.6	-4.8	2.3	-5.5	x	x
CCCn1cc(C(=O)Nc2ccc(Oc3cccnc3)cc2)c2ccccc21	7.4	-3.4	x	-5.7	x	x
Cc1cc(NC(=O)/C=C/c2ccccc2)c(C(C)C)cc1O	11.8	-2.3	0.1	18.7*	22.8*	-0.2
Cc1ccccc1S(=O)(=O)N1CCCc2nc(-c3ccc(F)cc3)ccc21	-1.7	-11.5	x	-8.4	x	x
O=C(Nc1ccc(S(=O)(=O)N2CCCC2)cc1)c1ccc(CN2CCOCC2)cc1	3.6	3.3	-0.4	106.9*	64.1*	0.2
CC(Nc1ncnc2ccccc12)c1ccccc1 (stereo not given)	1.8	-19.1	0.6	95.5*	105.8*	-0.2
Oc1ccc2ccccc2c1CN1CCCCC1	0.5	6.8	-0.3	14.3*	17.4*	0.3
COc1ccc(C(=O)NC2CCCN(Cc3ccccc3F)C2)c(OC)c1OC (stereo not given)	10.8	-5.7	-3.0	15.5*	8.8	0.2
CCCc1cc(=O)oc2cc3occ(C)c3cc12	-12.7	0.6	-0.4	-3.7	x	x
COc1ccc2oc(C)c(C(=O)Cn3ccnc3)c2c1	9.8	4.6	-3.5	15.0*	1.2	0.2
CC(=O)C1=C(C)N(Cc2ccc(Br)cc2)C(=S)NC1c1cccc(F)c1 (stereo not given)	-16.6	6.7	x	-9.1	x	x
CN1CCN(C(=S)C(=O)Nc2ccc(Br)cc2)CC1	14.6	3.6	1.9	39.6*	3.8	0.1
Cc1ccc(O)c(N=Cc2cc(Cc3ccccc3)cc([N+](=O)[O-])c2O)c1	-17.6	1.6	0.8	13.4*	10.0	-0.5
Cn1c(=O)c2c(ncn2CC(=O)N2CCN(S(=O)(=O)c3ccc(Cl)cc3)CC2)n(C)c1=O	-15.8	7.9	7.0	3.5	x	x
CCOC(=O)C1=CCC(c2ccccc2)N(S(C)(=O)=O)C1 (stereo not given)	4.6	-0.2	x	-3.9	x	x
CNS(=O)(=O)c1ccc(OC)c(-c2nnc3c4ccccc4c(C)nn23)c1	-1.0	-7.8	0.5	4.6	x	x
O=C(Nc1ccc(S(=O)(=O)Nc2ccc(F)cc2)cc1)c1ccc(CN2CCOCC2)cc1	0.2	3.0	2.4	67.4*	109.5*	-1.3
CCOC(=O)Cc1csc(NC(=O)c2cc(=O)c3ccccc3o2)n1	11.3	-5.2	-2.5	91.8*	89.9*	0.2
Nc1[nH]c(C(=O)c2ccccc2)c(-c2ccc(F)cc2)c1C(=O)c1c[nH]c2ccccc12	6.3	2.4	x	-1.9	x	x
COc1ccc(-[n+]2c(C)cc(/C=C3\Sc4ccccc4N3C)cc2C)cc1	-1.2	-5.4	-19.4	81.8*	103.0*	-0.6
Cc1nnsc1C(=O)NC1CCCc2c1cnn2-c1ccc(C(C)(C)C)cc1 (stereo not given)	4.4	4.0	0.1	108.2*	110.8*	0.1
CC1CCN(C(=O)c2ncn3c2C(=O)NC[C@@H]3C)CC1	-4.0	-1.9	x	-2.5	x	x
SMILES	ARFGAP1 inh	ASAP1 inh	Rin1-Abl PPI inh	GalR3 antagonist	GalR3 conf	CNG parental
CS(=O)(=O)N1CCN(c2ccc([N+](=O)[O-])cc2F)CC1	9.0	-11.9	0.9	-1.2	x	x
CCOC(=O)C1(CCOc2ccccc2)CCN(Cc2ccc(OC)c(COC)c2)CC1	-1.4	-12.8	-1.4	12.8*	63.7*	3.5*
COc1ccc(C(=O)OC(C)CN2CCOCC2)cc1OC (stereo not given)	-3.2	-10.9	-2.2	x	2.8	-0.1
CCOC(=O)c1sc2nc(C)nc(NCc3ccccc3)c2c1C	-4.5	2.8	1.2	-12.1	x	x
CN(C)S(=O)(=O)N1CCC(Oc2cccc(C(=O)NC3CCCCC3)c2)CC1	2.5	-17.0	-0.7	14.2*	62.2*	-0.3
CC(C)c1ccc(NC2CCCN(C(=O)c3n[nH]c4c3CCC4)C2)cc1 (stereo not given)	-8.0	8.6	-1.6	30.6*	35.8*	0.0
COc1ccc(C2CC(=O)C(c3ccccc3OC)=CN2Cc2ccccc2)cc1 (stereo not given)	9.4	3.6	x	-4.2	x	x
CCN(CC)S(=O)(=O)c1ccc(NC(=O)c2ccc(CN3CCOCC3)cc2)cc1	0.5	-2.4	-0.5	101.4*	106.3*	-0.7
COc1ccccc1CNC(=O)c1cnn2c(C(F)F)cc(C)nc12	8.5	18.3	-2.3	22.9*	34.5*	0.3
O=C(Nc1ccc(Cl)cc1)c1ccc(OCC2CCCO2)cc1 (stereo not given)	-9.8	9.7	-1.2	-5.8	x	x
COc1ccc(-c2nc3c(C)cc(Br)cn3c2Cc2ccccc2C(F)(F)F)cc1OC	-0.9	10.1	x	-4.7	x	x
CN1OC[C@@H]2CN3C(=Nc4cc(C(F)(F)F)cc(C(F)(F)F)c4)Sc4ccccc4[C@@H]3C[C@@H]21	12.5	3.5	x	-7.4	x	x
CCCc1nc(NCc2ccccc2)c(C#N)c2c1CCCC2	1.3	-3.6	0.0	16.9*	3.7	1.0
COc1cc(NC(=O)c2c(OC)cccc2OC)ccc1NC(=O)c1cc2ccccc2o1	12.2	10.7	0.1	-6.7	x	x
COC(=O)CC#C[C@H](C)[C@@H](NS(C)(=O)=O)C(C)(C)COCc1ccccc1	3.9	-15.1	x	-6.9	x	x
CC(C)c1ccc(OCCCN2CCC(C(O)(c3ccccc3)c3ccccc3)CC2)cc1	1.4	13.6	x	-7.2	x	x
